The RNAGym collection of RNA variant scans (doi:10.1126/science.aae0568)
Variants at the floor of the assay were thinned out.

B1: tRNA (parent)
chain: GUUCCGUUGGCGUAAUGGUAACGCGUCUCCCUCCUAAGGAGAAGACUGCGGGUUCGAGUCCCGUACGGAACG

Variants of: B1
Test: yeast fitness relative to wild type (ratio to wild type); higher = fitter; tRNA-Arg(CCU), competitive growth, 37 C, YPD
In short: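 Amplicons of the tRNA-Arg(CCU) gene were sequenced, 100-nucleotide paired-end, from the start population and from each end population of a pooled yeast competition. The competition, in six parallel replicates, lasted 24 hours in YPD at 37°C. Fitness relative to wild type was calculated from changes in genotype frequencies. Genotypes had to have ≥ 100 starting reads, and estimates < 0.5 were set to 0.5.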

Question: With C24G G44C G58C G68U as the variant, how does the yeast fitness read?
Answer: Its yeast fitness is 0.516.

Question: With C24U C31G G50A U64C as the variant, how does the yeast fitness read?
Answer: Its yeast fitness is at most 0.5.

Question: Which yeast fitness does the source give for C24U A40G G58C here?
Answer: Its yeast fitness is 0.579.

Question: Which yeast fitness does the source give for C24G G68C A70C here?
Answer: Its yeast fitness is 0.578.

Question: Which yeast fitness does the source give for C24G C61U here?
Answer: Its yeast fitness is 0.59.

Question: With C24G G25C C30G U32C A57G as the variant, how does the yeast fitness read?
Answer: The yeast fitness was at most 0.5.

Question: With C24U C31U C49U as the variant, how does the yeast fitness read?
Answer: The yeast fitness was 0.874.

Question: With C24G C33U A65U as the variant, how does the yeast fitness read?
Answer: Its yeast fitness is at most 0.5.

Question: Which yeast fitness does the source give for C24G C49A U53A G67A here?
Answer: The yeast fitness was at most 0.5.

Question: With C24U C30U G63A as the variant, how does the yeast fitness read?
Answer: Its yeast fitness is 0.502.

Question: Which yeast fitness does the source give for C24U C27U A43C U47C here?
Answer: The yeast fitness was 0.618.

Question: Which yeast fitness does the source give for C24U A43U here?
Answer: Its yeast fitness is 1.01.

Question: Which yeast fitness does the source give for C24U C31U C49U A70U here?
Answer: Its yeast fitness is 0.64.

Question: For C24G G39C A45G U54A C55U, which yeast fitness is on record?
Answer: Its yeast fitness is at most 0.5.

Question: With C24U A65U A69C as the variant, how does the yeast fitness read?
Answer: The yeast fitness was 0.564.

Question: Which yeast fitness does the source give for C24U A70U here?
Answer: The yeast fitness was 0.881.

Question: Which yeast fitness does the source give for C24U A57C C61A A70G here?
Answer: Its yeast fitness is at most 0.5.

Question: For C24U A37C A40G U54A, which yeast fitness is on record?
Answer: The yeast fitness was at most 0.5.

Question: With C24U C31A C34A G56C as the variant, how does the yeast fitness read?
Answer: The yeast fitness was at most 0.5.

Question: With C24U A45U C55U G67U as the variant, how does the yeast fitness read?
Answer: Its yeast fitness is at most 0.5.

Question: For C24U C30A C55U, which yeast fitness is on record?
Answer: Its yeast fitness is at most 0.5.

Question: With C24G C61U A69U as the variant, how does the yeast fitness read?
Answer: The yeast fitness was 0.516.

Question: For C24U A42U G52A, which yeast fitness is on record?
Answer: The yeast fitness was 0.563.

Question: With C24U C34U A40G C55G as the variant, how does the yeast fitness read?
Answer: The yeast fitness was at most 0.5.

Question: Which yeast fitness does the source give for C24U A37G A45U here?
Answer: Its yeast fitness is 0.562.

Question: Which yeast fitness does the source give for C24U A36G here?
Answer: The yeast fitness was 0.88.

Question: With C24U A36C as the variant, how does the yeast fitness read?
Answer: The yeast fitness was 0.716.

Question: Which yeast fitness does the source give for C24U A36U here?
Answer: Its yeast fitness is 0.592.

Question: With C24U A40U as the variant, how does the yeast fitness read?
Answer: The yeast fitness was 0.78.

Question: For C24U A40C, which yeast fitness is on record?
Answer: The yeast fitness was 0.806.

Question: With C24G C46U G58C C61U as the variant, how does the yeast fitness read?
Answer: The yeast fitness was 0.597.

Question: Which yeast fitness does the source give for C24G C34G G52A here?
Answer: Its yeast fitness is 0.602.

Question: With C24U C46G as the variant, how does the yeast fitness read?
Answer: The yeast fitness was 1.01.

Question: With C24U C46U as the variant, how does the yeast fitness read?
Answer: Its yeast fitness is 0.983.

Question: Which yeast fitness does the source give for C24U C46A here?
Answer: Its yeast fitness is 0.925.

Question: For C24G U32A A43G G50A A65C, which yeast fitness is on record?
Answer: The yeast fitness was at most 0.5.

Question: Which yeast fitness does the source give for C24U C34G G56A here?
Answer: The yeast fitness was at most 0.5.

Question: For C24G G38A, which yeast fitness is on record?
Answer: Its yeast fitness is 0.519.

Question: For C24U C46G C49A C61U, which yeast fitness is on record?
Answer: The yeast fitness was at most 0.5.

Question: Which yeast fitness does the source give for C24G C55U U64A here?
Answer: The yeast fitness was 0.674.

Question: For C24U C31G, which yeast fitness is on record?
Answer: The yeast fitness was 0.845.

Question: For C24U C31U, which yeast fitness is on record?
Answer: Its yeast fitness is 0.96.

Question: Which yeast fitness does the source give for C24G C34U U35A A42C C66A here?
Answer: Its yeast fitness is at most 0.5.

Question: Which yeast fitness does the source give for C24U C34U A40G G50A C55G here?
Answer: Its yeast fitness is at most 0.5.

Question: Which yeast fitness does the source give for C24U A45G A57G here?
Answer: Its yeast fitness is 0.787.

Question: For C24G U28C C29G, which yeast fitness is on record?
Answer: The yeast fitness was at most 0.5.

Question: With C24G G38A U64A as the variant, how does the yeast fitness read?
Answer: Its yeast fitness is at most 0.5.

Question: Which yeast fitness does the source give for C24U C30U A40C G68C here?
Answer: Its yeast fitness is 0.545.

Question: Which yeast fitness does the source give for C24U C31G C33U U59A C62U here?
Answer: The yeast fitness was at most 0.5.

Question: For C24G C49U C61A, which yeast fitness is on record?
Answer: The yeast fitness was at most 0.5.

Question: Which yeast fitness does the source give for C24G G48A G68A here?
Answer: The yeast fitness was at most 0.5.

Question: With C24G C34G G38C C62G A69C as the variant, how does the yeast fitness read?
Answer: Its yeast fitness is at most 0.5.

Question: With C24G C55U A65G as the variant, how does the yeast fitness read?
Answer: Its yeast fitness is 0.546.

Question: With C24U C30G C31A A43G as the variant, how does the yeast fitness read?
Answer: Its yeast fitness is at most 0.5.

Question: Which yeast fitness does the source give for C24U A57C C60U G67C here?
Answer: Its yeast fitness is at most 0.5.

Question: Which yeast fitness does the source give for C24U C31G G44A here?
Answer: Its yeast fitness is 0.508.

Question: For C24G C60G A70G, which yeast fitness is on record?
Answer: Its yeast fitness is at most 0.5.

Question: With C24U A42U A43C as the variant, how does the yeast fitness read?
Answer: Its yeast fitness is 0.889.

Question: For C24U A42U A43U, which yeast fitness is on record?
Answer: The yeast fitness was 1.02.

Question: With C24U A37G A43G A70U as the variant, how does the yeast fitness read?
Answer: Its yeast fitness is at most 0.5.

Question: Which yeast fitness does the source give for C24G G39C C61U here?
Answer: Its yeast fitness is at most 0.5.

Question: With C24U A36C A43U as the variant, how does the yeast fitness read?
Answer: The yeast fitness was 0.578.

Question: Which yeast fitness does the source give for C24G G48C C49U here?
Answer: The yeast fitness was at most 0.5.

Question: For C24U A37G G39A G48C G68U, which yeast fitness is on record?
Answer: The yeast fitness was at most 0.5.

Question: With C24G G25C A45G as the variant, how does the yeast fitness read?
Answer: The yeast fitness was 0.512.

Question: Which yeast fitness does the source give for C24U A69U here?
Answer: Its yeast fitness is 0.99.

Question: For C24U A69C, which yeast fitness is on record?
Answer: The yeast fitness was 0.887.

Question: With C24U A42U G67A as the variant, how does the yeast fitness read?
Answer: The yeast fitness was 0.567.

Question: For C24U C49U, which yeast fitness is on record?
Answer: The yeast fitness was 0.969.

Question: Which yeast fitness does the source give for C24U C49A here?
Answer: The yeast fitness was 0.716.

Question: Which yeast fitness does the source give for C24U A37U A65U A69C here?
Answer: Its yeast fitness is at most 0.5.

Question: With C24U C34U C46A as the variant, how does the yeast fitness read?
Answer: The yeast fitness was at most 0.5.

Question: Which yeast fitness does the source give for C24U C34U C46U here?
Answer: The yeast fitness was at most 0.5.

Question: With C24U A37G C49G as the variant, how does the yeast fitness read?
Answer: Its yeast fitness is at most 0.5.

Question: Which yeast fitness does the source give for C24G U47C G68C A70C here?
Answer: Its yeast fitness is at most 0.5.

Question: Which yeast fitness does the source give for C24U C27G A65C here?
Answer: The yeast fitness was at most 0.5.

Question: Which yeast fitness does the source give for C24U A36C U53C here?
Answer: Its yeast fitness is at most 0.5.

Question: Which yeast fitness does the source give for C24G G41C here?
Answer: Its yeast fitness is 0.582.

Question: Which yeast fitness does the source give for C24U A37G G39A G48C A69C here?
Answer: Its yeast fitness is at most 0.5.

Question: Which yeast fitness does the source give for C24G G38A U53A here?
Answer: Its yeast fitness is at most 0.5.

Question: Which yeast fitness does the source give for C24U A45U here?
Answer: Its yeast fitness is 0.919.

Question: For C24U C30U C31G, which yeast fitness is on record?
Answer: The yeast fitness was 0.623.

Question: Which yeast fitness does the source give for C24U A43U U47C here?
Answer: The yeast fitness was 0.794.

Question: Which yeast fitness does the source give for C24U A45U C55U here?
Answer: Its yeast fitness is 0.569.
